Values after ≈ are worked out from the molar mass of the structure shown.
Tests used:
[1] = target: T1, Melanin-concentrating hormone receptor 1 (Homo sapiens, UniProt Q99705); assay: Displacement of [125I]MCH from human MCHR1 expressed in CHO cells after 1 hr by scintillation counting; assay type: cell-based
Outline: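 CHO cell membranes stably expressing human or rat MCHR1 incubated 1 h at room temperature with [125I]MCH(4−19) and compound at various concentrations. Filtration through GF/C glass filters, bound radioactivity counted by scintillation. IC50 from one experiment in duplicate.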

[2] = target: T2, 5-hydroxytryptamine receptor 2C (Homo sapiens, UniProt P28335); assay: Displacement of [3H]mesulergine from human 5HT2C receptor expressed in CHO cells after 1 hr by scintillation counting; assay type: cell-based
T2 sequence (P28335 whole entry): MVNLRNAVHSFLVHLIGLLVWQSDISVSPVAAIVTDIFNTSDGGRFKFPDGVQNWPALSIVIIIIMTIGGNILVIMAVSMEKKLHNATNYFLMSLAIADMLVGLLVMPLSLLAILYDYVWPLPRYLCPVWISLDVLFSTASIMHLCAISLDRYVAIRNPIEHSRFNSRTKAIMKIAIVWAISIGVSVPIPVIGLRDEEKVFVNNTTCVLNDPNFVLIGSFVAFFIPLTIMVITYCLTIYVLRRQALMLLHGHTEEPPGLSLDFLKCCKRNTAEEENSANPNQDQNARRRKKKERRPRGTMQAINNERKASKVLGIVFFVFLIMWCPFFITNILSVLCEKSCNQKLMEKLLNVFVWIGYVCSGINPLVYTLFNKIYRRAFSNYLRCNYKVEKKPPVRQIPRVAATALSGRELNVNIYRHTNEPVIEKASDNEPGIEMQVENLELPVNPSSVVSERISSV
Outline: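 Membranes from CHO cells stably expressing human 5-HT2c incubated 1 h at room temperature with [3H]mesulergine and compound at various concentrations. Terminated by GF/C filtration, filter radioactivity counted by scintillation. IC50 from one experiment in duplicate.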

[3] = target: T1, Melanin-concentrating hormone receptor 1; assay: Antagonist activity at human MCHR1 expressed in CHO cells assessed as inhibition of MCH-induced [3H]arachidonic acid release […] by liquid scintillation counting; assay type: functional, cell-based; conditions: in the assay text read “45 mins” for “16 hrs”
Outline: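 Human MCHR1-CHO cells seeded at 50 000/well, cultured 1 day, then loaded with [3H]arachidonic acid (0.2 μCi/well) for 16 h. Washed with DMEM containing 20 mM HEPES pH 7.4 and 0.2% BSA. Compound preincubated 30 min at 37 °C, MCH added, 45 min incubation, medium radioactivity by liquid scintillation.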

[4] = Solubility of the compound in JP2 solution at 10 mM; assay type: physicochemical
Outline: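 The 10 mM DMSO solution of compound was added to JP2 until opalescence appeared.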

Rattus norvegicus [5] = assay: Antiobesity activity in high-fat diet fed Fischer 344 rat DIO model assessed as inhibition of food intake at 1 mg/kg, po after 6 hrs; assay type: functional; conditions: Fischer 344, 6 h
Outline: (§1)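 Male F344/Jcl rats, 52 weeks old, fed high-fat diet from 5 weeks of age, housed singly and acclimated to oral water dosing; grouped by overnight food intake and body weight. Single oral dose at 15:00 as 0.5% methylcellulose suspension, 2 mL/kg, six rats per group; vehicle controls. Cumulative food intake at 6 and 17 h; percent inhibition versus control, mean ± SD.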

Rattus norvegicus [6] = assay: Antiobesity activity in high-fat diet fed Fischer 344 rat DIO model assessed as inhibition of food intake at 1 mg/kg, po after 17 hrs; assay type: functional; conditions: Fischer 344, 17 h; outline: as §1

T1 sequence (Q99705 whole entry): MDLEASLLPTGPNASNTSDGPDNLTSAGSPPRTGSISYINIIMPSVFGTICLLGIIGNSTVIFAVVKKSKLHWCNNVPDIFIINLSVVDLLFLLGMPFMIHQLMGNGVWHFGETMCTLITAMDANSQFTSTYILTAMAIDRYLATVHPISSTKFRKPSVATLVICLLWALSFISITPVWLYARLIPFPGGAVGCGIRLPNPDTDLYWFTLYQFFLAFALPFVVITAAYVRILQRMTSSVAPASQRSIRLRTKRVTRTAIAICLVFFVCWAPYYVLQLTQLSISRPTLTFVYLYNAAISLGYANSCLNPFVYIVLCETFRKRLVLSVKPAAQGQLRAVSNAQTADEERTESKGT

| Compound | IC50 [1] | IC50 [2] | IC50 [3] | solubility [4] | inhibition in vivo at 1 mg/kg (Rattus norvegicus [5]) | inhibition in vivo at 1 mg/kg (Rattus norvegicus [6]) |
| --- | --- | --- | --- | --- | --- | --- |
| COc1c(NC(=O)c2ccc(-c3ccc(F)cc3)cc2)ccc2cc(CN3CCCC3)cnc12 | 110 nM |  |  |  |  |  |
| O=C(Nc1ccc2cc(CN3CCCC3)cnc2c1)N1CCC(c2ccc(Cl)cc2)CC1 | 6.6 nM | 55 nM |  |  |  |  |
| Cc1ccc(-c2ccc(C(=O)Nc3ccc4cc(CN5CCCC5)cnc4c3)cc2)cc1 | 2.2 nM | 660 nM |  |  |  |  |
| O=C(Nc1ccc2cc(CN3CCCC3)cnc2c1)N1CCC(c2ccc(F)cc2)CC1 | 35 nM |  |  |  |  |  |
| O=C(Nc1ccc2c(c1)OCC(CN1CCCC1)=C2)c1ccc(-c2ccc(F)cc2)cc1 | 0.91 nM | 3.1 nM | 10 nM | 0.17 µg/mL (≈ 0.397 µM) |  |  |
| Cc1c(NC(=O)c2ccc(-c3ccccc3)cc2)ccc2cc(CN3CCCC3)cnc12 | 1.8 nM | 760 nM | 7 nM |  |  |  |
| CC(C)CC(N(C)C)C1(c2ccc(Cl)cc2)CCC1 (configuration not stated) [SIBUTRAMINE] |  |  |  |  | 34.6% | 25.8% |
| O=C(Nc1ccc2cc(CN3CCCC3)ccc2c1)c1ccc(-c2ccc(F)cc2)cc1 | 0.76 nM | 120 nM | 9 nM | 0.11 µg/mL (≈ 0.259 µM) |  |  |
| Cc1c(NC(=O)c2ccc(-c3ccc(Cl)cc3)cc2)ccc2cc(CN3CCCC3)cnc12 | 0.36 nM | > 1000 nM | 7.6 nM |  |  |  |
| O=C(Nc1cc2ncc(CN3CCCC3)cc2cc1F)c1ccc(-c2ccc(F)cc2)cc1 | 1.4 nM | 280 nM | 8.4 nM |  |  |  |
| O=C(Nc1ccc2cc(CN3CCCC3)cnc2c1)N1CCC(c2ccccc2)CC1 | 100 nM |  |  |  |  |  |
| O=C(Nc1ccc2cc(CN3CCCC3)cnc2c1)c1ccc(-c2ccc(F)cc2)cc1 | 2.8 nM | 160 nM | 9.2 nM | 1.5 µg/mL (≈ 3.53 µM) |  |  |
| O=C(Nc1ccc2cc(CN3CCCC3)cnc2c1)c1ccc(-c2ccccc2)cc1 | 13 nM | 310 nM |  |  |  |  |
| O=C(Nc1ccc2cc(CN3CCCC3)cnc2c1)c1ccc(-c2ccc(Cl)cc2)cc1 | 0.74 nM | 630 nM | 8.5 nM |  |  |  |
| O=C(Nc1ccc2cc(CN3CCCC3)cnc2c1)c1ccc(-c2ccc(F)cc2)nc1 | 25 nM | 830 nM |  |  |  |  |
